Screening results (PubChem)
The list is not random: actives were taken first. Their share in the collection is about 2.2%.
Wee1 degr inh: Wee1 degradation inhibitors, primary screen, cell-based, HeLa, Wee1K328M-luciferase, luminescence; Wee1-like protein kinase (Homo sapiens), P30291; HeLa Luc-Wee1K328M stability; 100% = proteasome inhibitor MG132 effect; reporter increase, % at 5 µM; 1.2% of 220,000 active;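 active means activation above the mean of all tested compounds plus 3 SD, set per screening run, cut at about 8.8% in these data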;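 further: cells exposed to compound for 20 h before luminescence read; 0% = DMSO alone and 100% = MG132 at 30 µM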
Redox H2O2 prof: compounds producing H2O2 with reducing agent – biochemical, NIH compound library profiling, artefact control for MLSCN library redox annotation, primary screen | DTT-dependent redox cycling H2O2, phenol red/HRP absorbance; 100% = 100 µM peroxide control, 0% = buffer | activation, % at 10 µM | 0.03% of 200,000 active;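 active means activation of at least 50% relative to the plate's high and low controls in the primary single-dose screen; inactive means activation below 50%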;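 further: compound incubated with DTT at 0.8 mM final as the reducing agent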
PKD1 inh: inhibitors of human PKD1 kinase, biochemical, fluorescence polarization | inhibition, % (concentration not given with the values) | Serine/threonine-protein kinase D1 (Homo sapiens), Q15139 | 0.056% of 200,000 active | PKD1 kinase fluorescence polarization assay | AID 797, 2007; in the data active means inhibition above about 50%
p97 ATPase inh: inhibitors of human p97 ATPase, primary screen, biochemical; Transitional endoplasmic reticulum ATPase (Homo sapiens), P55072; recombinant p97 ATPase, Kinase-Glo ATP luminescence, 3 h; inhibition, % at 8 µM; 0.42% of 220,000 active; AID 1481, 2009; in the data active means inhibition above about 15%;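 further: 0% = DMSO vehicle and 100% = wells lacking enzyme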
Arbovirus inh: antivirals against arbovirus infection, primary screen, cell-based, full library, 10K replicate subset | arbovirus infection cell-based antiviral screen | 0.37% of 200,000 active | AID 1251, 2008 | inhibition, % at 10 µM; in the data active means inhibition above about 30%
RBBP9 inh: human RBBP9 inhibitors, primary screen, biochemical, fluorescence polarization, FP-Rh probe, HTS; Serine hydrolase RBBP9 (Homo sapiens), O75884; recombinant RBBP9; inhibition, % at 7.94 µM; 0.2% of 220,000 active; AID 1515, 2009;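 active means inhibition above the campaign mean of all tested compounds plus 3 SD, cut at about 14% in these data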;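 further: plate controls were DMSO wells with RBBP9 for no effect and wells lacking RBBP9 protein for full effect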
Target sequence (O75884 whole entry, looked up): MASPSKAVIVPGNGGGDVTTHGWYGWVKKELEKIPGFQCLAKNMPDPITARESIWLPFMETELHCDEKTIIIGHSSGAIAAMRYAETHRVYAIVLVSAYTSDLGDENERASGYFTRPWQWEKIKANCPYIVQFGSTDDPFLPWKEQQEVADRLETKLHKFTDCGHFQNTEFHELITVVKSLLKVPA
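Material: RBBP9 protein. Amount: RBBP9 at 2.5 µM in dispensed solution, before mixing. Schedule: 30 min then 45 min, 25 °C. Medium: Tris buffer pH 8.0, NaCl, Pluronic. Measured by: fluorescence polarization. Measure: percent inhibition from mP, scaled between DMSO and no-protein wells. Replication: one well per compound.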
p97 inh conf: p97 ATPase inhibitors, retest, confirmation, biochemical; 44% of 760 active; shares compounds with p97 ATPase inh; inhibition, % at 8 µM; recombinant p97 ATPase, Kinase-Glo ATP luminescence;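 active means percent inhibition of p97 ATPase above a set limit, the primary screen's mean plus 3 SD, cut at about 15% in these data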;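 further: 0% = DMSO wells and 100% = wells lacking p97 protein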
Starred values were filed as active, the others as inactive; nt = no result shown.

SMILES	Wee1 degr inh	Redox H2O2 prof	PKD1 inh	p97 ATPase inh	Arbovirus inh	RBBP9 inh	p97 inh conf
CCOc1ccc(NC(=O)CSc2ncn[nH]2)c([N+](=O)[O-])c1	0.0	0.7	-16.2	0.4	1.1	-5.3	nt
Cc1nc2sccc2c(=O)n1-c1cccc(Cl)c1	-2.4	-8.0	2.1	-1.3	11.0	5.4	nt
CSc1ccccc1NC(=O)Nc1ccc(F)c(Cl)c1	0.1	1.8	-6.3	24.8*	7.3	-6.4	4.1
CC(C)(C)Nc1nc(NC(C)(C)C)nc(-n2ccnc2)n1	0.3	1.3	0.9	15.5*	2.2	-1.2	9.8
COc1ccc(C(C)=O)cc1COc1ccccc1[N+](=O)[O-]	-5.3	0.1	-2.6	3.1	6.9	-5.6	nt
COc1cc2c(cc1NC(=O)CSc1nnc(Cc3cccs3)n1C)oc1ccccc12	-0.7	0.8	-11.4	21.6*	-3.4	-7.0	16.5*
COc1ccc2c(C(=O)CCl)c[nH]c2c1	1.3	nt	nt	35.6*	nt	0.5	42.8*
CC(C)CC(=O)Nc1ccccc1N1CCN(c2ccccc2)CC1	-1.0	-0.5	-3.5	-7.2	-4.0	-8.5	nt
CCN(CC)C(=O)CSc1nnc(COc2ccccc2)n1N	-1.0	-1.0	-5.5	-0.3	0.0	-11.1	nt
Cc1nc(S/C(=C\c2ccc(-c3ccc(C(=O)O)c(Cl)c3)o2)C(=O)O)n[nH]1	1.2	nt	nt	52.5*	nt	-10.0	44.1*
COc1ccc(C(C)=O)cc1COC(=O)c1ccc(N)c([N+](=O)[O-])c1	1.9	-1.0	-2.4	18.0*	2.0	-12.5	22.4*
O=C(O)CSc1cc(NS(=O)(=O)c2cccc([N+](=O)[O-])c2)c2ccccc2c1O	-2.3	nt	nt	26.7*	nt	1.9	40.0*
CCOc1ccccc1NC(=O)c1cc(C(=O)c2cc(Br)ccc2O)coc1=N	3.4	-0.2	-1.9	25.2*	1.4	-18.0	33.6*
S=C(Nc1ccc2nsnc2c1)N1CCCC1	-1.6	0.1	-9.3	20.6*	-5.0	-9.3	8.1
O=C1NC(=O)/C(=C/c2cccc(O)c2)N1	1.0	nt	nt	19.1*	nt	-1.6	14.1
Cc1c(/C=N/NC(=O)c2cccnc2)c2ccccn2c1C(=O)c1ccc(F)cc1	0.1	-0.4	-2.0	-1.5	16.3	-15.6	nt
Nc1cccc2c1C(=O)N(C(=O)/C=C/c1cccc(Br)c1)C2=O	1.2	nt	nt	16.9*	nt	6.0	18.5*
COC(=O)c1ccc(NC(=O)CSc2ccccc2)cc1	0.6	-0.9	0.4	4.3	7.0	-5.7	nt
O=C1/C(=C/C=C/c2ccco2)SC(=S)N1NS(=O)(=O)c1ccccc1	-0.7	nt	nt	15.8*	nt	6.0	14.5
CC(C)n1c(SCC(N)=O)nc2c1c(=O)[nH]c(=O)n2C	0.2	1.9	-4.8	1.0	0.0	-6.8	nt
CCCc1cnc(N2CCN(C(=O)c3c(-c4ccccc4)noc3C)CC2)nc1	4.7	nt	nt	-7.0	nt	-8.4	nt
COC(=O)c1c(NC(=O)CCNCc2ccco2)sc2c1CCC2	5.4	nt	nt	1.2	nt	1.3	nt
CC(C)S(=O)(=O)CC(=O)c1ccc(Cl)cc1	0.9	-2.1	3.5	-1.5	7.2	-10.1	nt
COCc1c(C(=O)OCC(=O)NCCN2C(=O)CSC2=O)oc2ccccc12	-0.2	-1.7	-5.8	-3.5	3.6	0.5	nt
CCC(CNc1cc(OC)cc2cccnc12)NC1CCCCC1 (stereo unspecified)	-2.2	nt	nt	24.4*	nt	8.4	6.8
SMILES	Wee1 degr inh	Redox H2O2 prof	PKD1 inh	p97 ATPase inh	Arbovirus inh	RBBP9 inh	p97 inh conf
Nc1c(N2CCCC2)cc(Cl)c2nonc12	-1.7	6.3	2.1	31.7*	-2.1	-2.2	19.9*
Nc1ccc(N2CCCCC2)c2nonc12	-0.3	-1.0	-1.9	44.2*	-30.7	-7.9	10.4
CC(=O)c1ccc2cccc3c2c1N=CN3C	-2.9	-0.2	-7.5	31.7*	-2.8	1.3	5.5
N#CC1=C(SCC(=O)Nc2ccc(C(=O)O)cc2)NC(=O)CC1c1ccco1 (stereo unspecified)	-0.4	nt	nt	16.9*	nt	-1.6	8.7
Cc1nnsc1Sc1cccc(C(F)(F)F)c1	0.6	2.1	5.9	15.6*	4.5	-2.1	0.8
COc1ccc(C(=O)N(c2ccc(OC)cc2)S(=O)(=O)c2cccs2)cc1	-2.6	0.0	-4.1	-0.2	8.6	-4.0	nt
CCOC(=O)c1[nH]c2ccc(Br)cc2c1NC(=O)CCN1CCC(C)CC1	2.6	0.0	-7.7	17.0*	2.7	2.7	1.9
Cc1ccc(S(=O)(=O)N2CCCC2C(=O)NCc2ccc3c(c2)OCO3)cc1 (stereo unspecified)	-2.4	-0.6	-5.3	6.2	-9.1	-5.1	nt
S=c1[nH]nc(C2CC2)n1Cc1ccccc1	4.9	-3.9	-1.4	49.6*	3.2	0.7	8.9
C/C(=N/Oc1nc(C)cc(C)n1)c1ccc(Br)cc1	0.0	0.2	-8.4	2.3	-2.6	4.6	nt
C=C1c2cccc(O)c2C(O)=C2C(=O)[C@]3(O)C(O)=C(C(N)=O)C(=O)[C@@H](N(C)C)[C@@H]3[C@@H](O)[C@H]12	-1.1	0.4	7.8	63.0*	-1.6	37.2*	8.1
CCCCn1nc2cc(C(=O)NCc3ccc(OC(F)(F)F)cc3)ccc2c1OC	-1.9	2.0	-8.8	16.0*	11.9	-5.8	3.3
Cc1cccc(/C=N\NC(=O)c2sccc2-n2cccc2)c1	-1.9	8.2	3.5	0.0	7.8	-3.4	nt
CCOc1ccc2nc(-c3cc(NC(C)=O)ccc3O)sc2c1	2.1	-0.4	8.1	1.6	7.2	-3.0	nt
C[N+]1(C)CCC(=C2c3ccccc3CC(=O)c3sccc32)CC1	-2.5	-0.3	-2.0	19.2*	-3.3	2.0	13.9
Cc1ccccc1OCCOc1ccccc1C=C(C#N)C#N	-2.0	-0.3	-8.3	6.8	12.9	-11.0	nt
COc1ccc(CCN=C(N)NS(=O)(=O)c2ccc3ccccc3c2)cc1	-2.4	0.1	-16.5	-0.6	-5.2	3.7	nt
COc1ccc(-n2ncc3c(N4CCN(Cc5ccccc5)CC4)ncnc32)cc1	0.1	-0.3	-2.3	-5.8	-3.1	-10.9	nt
Oc1ccc(-c2csc(-c3c[nH]c4ccccc34)n2)c(O)c1	0.9	0.4	-0.9	19.3*	-21.1	3.5	22.5*
COCCN1CN=C(Nc2nc3ccccc3s2)NC1	-1.2	-0.3	-23.9	0.8	2.5	-6.2	nt
O=C(N/N=C/c1c(Cl)nc2ccccn2c1=O)c1cccnc1	2.6	nt	nt	16.7*	nt	3.8	8.6
